In ChEMBL document CHEMBL1124357, “The xanthene-9-spiro-4'-piperidine nucleus as a probe for opiate activity” (J Med Chem, 1989):

Tests used:
Cavia porcellus [1] = species: Cavia porcellus; experiment: Relative potency to that of normorphine in the electrically stimulated Guinea pig ileum test; assay type: functional
Procedure, shortened: (§1)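 Electrically evoked twitch of guinea pig tissue. IC50, the concentration giving 50% inhibition of the twitch, was calculated by linear regression. Potency was expressed relative to normorphine assayed on the same tissues.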

Cavia porcellus [2] = species: Cavia porcellus; experiment: Concentration to produce 50%inhibition of the electrically evoked twitch in guinea pig; assay type: functional; procedure, shortened: as §1

Structure (SMILES)	Relative potency (Cavia porcellus [1])	IC50 (Cavia porcellus [2])
CN1CCC2(CC1)c1ccccc1Oc1c(CO)cccc12	0.004	
CN1CCC2(CC1)c1cccc(O)c1Oc1cccc(Cl)c12	0.031	
c1ccc(NCCN2CCC3(CC2)c2ccccc2Oc2ccccc23)cc1	3.5	
COc1cccc2c1C1(CCN(C)CC1)c1cccc(O)c1O2	0.094	
CN1CCC2(CC1)c1ccccc1Oc1c(S)cccc12	0.001	
CN1CCC2(CC1)c1ccccc1Oc1c(N)cccc12	0.055	
CC(=O)Nc1cccc2c1Oc1ccccc1C21CCN(C)CC1	0.008	
Cc1cccc2c1C1(CCN(C)CC1)c1cccc(O)c1O2	0.237	
CC(=O)Oc1cccc2c1Oc1ccccc1C21CCN(C)CC1	1	
CN1CCC2(CC1)c1ccccc1Oc1c(O)cccc12	0.175	
CN1CCC2(CC1)c1cccc(O)c1Oc1cccc(F)c12	0.16	
CCC(=O)C(CC(C)N(C)C)(c1ccccc1)c1ccccc1 (stereo not drawn) [METHADONE]	0.91	
Oc1ccc2c3c1O[C@H]1[C@@H](O)C=C[C@H]4[C@@H](C2)NCC[C@@]341 [NORMORPHINE]		31.3 nM
